Rows were chosen to be rich in hits. Some 29% of all compounds tested hit in one or more screens of this group.
CYP2C9 inhib – inhibitors of human CYP2C9; P11712; AID 777; inhibition, % at 5 µM; CYP2C9 Supersomes, luciferin-H conversion, luminescence; 96,000 compounds, 20% hits;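 active = blocking of liver enzyme CYP2C9 beyond about 50% at 5 µM, limit read from the data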
Target sequence (P11712 whole entry, looked up): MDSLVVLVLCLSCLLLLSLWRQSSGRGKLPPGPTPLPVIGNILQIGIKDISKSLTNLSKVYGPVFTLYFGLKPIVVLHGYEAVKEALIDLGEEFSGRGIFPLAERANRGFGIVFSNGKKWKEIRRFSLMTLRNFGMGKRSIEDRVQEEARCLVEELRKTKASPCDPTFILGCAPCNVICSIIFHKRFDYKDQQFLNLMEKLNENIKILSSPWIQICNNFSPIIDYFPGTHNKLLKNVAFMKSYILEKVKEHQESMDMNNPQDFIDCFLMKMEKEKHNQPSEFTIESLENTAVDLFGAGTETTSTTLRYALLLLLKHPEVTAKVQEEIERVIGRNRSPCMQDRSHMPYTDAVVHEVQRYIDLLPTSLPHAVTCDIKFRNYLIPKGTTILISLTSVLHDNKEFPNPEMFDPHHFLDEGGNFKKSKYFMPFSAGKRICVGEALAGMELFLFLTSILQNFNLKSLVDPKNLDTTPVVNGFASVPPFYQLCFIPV
Ecoli WT expand – E. coli BW25113 growth inhibition, expanded screen; OD600 absorbance; growth inhibition, % at 100 µM; 98,000 compounds, 0.15% hits;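 active = growth inhibition above about 50% at one test dose, limit read from the data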;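 note: growth measured after 20 h incubation at 37 °C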
CYP2C9 activ – activators of human CYP2C9; P11712; recombinant CYP2C9, luciferin-H conversion, luminescence; active compounds read high; factor 1 = untreated enzyme, 0 = blocked; activation factor at 5 µM; 96,000 compounds, 1.4% hits;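 active = activation factor of 2 or more for CYP2C9 at a 5 µM dose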
CYP2C19 act – cytochrome P450 2C19 (human) activation; recombinant CYP2C19, luciferin-H EGE luminescence; active compounds read high; 0 = fully inhibited enzyme, 1 = untreated enzyme; activation factor at 5 µM; 96,000 tested, under 10 active; P33261; AID 1025;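 active = activation factor of at least 2 at 5 µM in the primary screen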
CYP2C19 inh – human CYP2C19 inhibition; P33261; CYP2C19 Supersomes, luciferin-H EGE luminescence, 30 min; inhibition, % at 5 µM; 96,000 compounds, 21% hits;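 active = CYP2C19 inhibition above a set limit at 5 µM in the primary screen, cut at about 50% in these data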
tolC growth inh – blocks growth of E. coli BW25113 tolC mutant; growth inhibition, % at 10 µM (by protocol); 65,000 compounds, 2.2% hits; OD615;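 active = growth inhibition at or above a cutoff equal to the mean over every tested compound plus 3 SD, cut at about 60% in these data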;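 note: growth measured after 20 h incubation at 37 °C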
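Test system: tolC-deleted E. coli BW25113 | Medium: LB with kanamycin 50 µg/mL | Compound dosing: Single concentration, 10 µM final per compound | Schedule: 37 °C, 20 h exposure | Measured by: OD at 615 nm | Evaluation: Percent growth inhibition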
Of the large screens only hits and unclear results are named; the others gave an inactive call.

CC(C)(C)c1ccc(C(=O)NCCC(=O)N2CCN(c3ncccn3)CC2)cc1	none (no result: tolC growth inh)
Cc1cc(Oc2ccccc2)nc(-c2ccccc2)n1	none
CO/N=C/c1ccc(N2CCN(C(=O)c3ccc(Cl)cc3Cl)CC2)c([N+](=O)[O-])c1	none (no result: tolC growth inh)
O=C(c1ccc(CNc2c(N3CCOCC3)c(=O)c2=O)cc1)N1CC=C(c2ccccc2)CC1	CYP2C9 inhib 59.2
N#CCCN/N=C(/Cc1nc2ccccc2[nH]1)c1ccc(Cl)cc1	CYP2C9 inhib 75, CYP2C19 inh 98 (no result: tolC growth inh)
C[N+]1(CC(=O)Nc2ccccc2Cl)CCN(C(=O)c2cccs2)CC1	none (no result: tolC growth inh)
O=C(CN(C(=O)CCC(=O)Nc1nccs1)c1ccc(F)c(Cl)c1)NCc1ccco1	CYP2C19 inh 76
CCc1nnc(NC(=O)C2Cc3ccccc3CN2S(=O)(=O)c2cccs2)s1 (stereo not given)	CYP2C9 inhib 63.4, CYP2C19 inh 61.1
Cn1cnnc1SC1CCCCC1NS(=O)(=O)c1ccccc1 (stereo not given)	none (no result: tolC growth inh)
COC(=O)c1nonc1NCn1nnc2ccccc21	none
C=CCn1c(SCn2nnc3ccccc3c2=O)nnc1C1CCCCC1	CYP2C19 inh 98
CC(C)(C)C1CCc2c(sc(NC(=O)c3cccs3)c2C(=O)N2CCCCC2)C1 (stereo not given)	none (no result: tolC growth inh)
COCCn1c(SCc2nnc(-c3ccccc3)o2)nc2sc3c(c2c1=O)CCC3	CYP2C9 inhib 87
CC(=O)N(NC(=O)c1ccccc1Cl)C1CC(=O)N(c2ccc(C)cc2)C1=O (stereo not given)	none (no result: tolC growth inh)
CC(C)(C)NC(=O)CSc1nnc(-c2ccccn2)n1-c1ccccc1	CYP2C19 inh 53
Cn1ccnc1SC(=O)N1c2ccccc2Sc2ccccc21	CYP2C9 inhib 97, CYP2C19 inh 84
CNc1nc(-c2c[nH]c3ccccc23)cs1	CYP2C9 inhib 78, CYP2C19 inh 73 (no result: tolC growth inh)
COc1ccc(OCc2nnc3n2N=C(c2ccc(OC)cc2)CS3)cc1	CYP2C9 inhib 90, CYP2C19 inh 88
COc1ccccc1N(CC(=O)NC1CCCCC1)S(C)(=O)=O	none
CCOC(=O)CSC1=C(C#N)C(=O)NC(c2ccc(OC)cc2)S1 (stereo not given)	CYP2C9 inhib 94 (no result: tolC growth inh)
COc1ccc(C)cc1S(=O)(=O)N(C)CC(=O)N1CCCCCC1	none
CC(C)NC(=O)CSc1nc2ccccc2c(=O)n1CCCOC(C)C	CYP2C9 inhib 54
CC(C)Cc1cc(C(=O)N2CCN(C(c3ccccc3)c3ccccc3)CC2)no1	CYP2C9 inhib 79 (no result: tolC growth inh)
COc1cccc(C2=NC(C)(C)NC(c3ccccc3O)C2)c1 (stereo not given)	none
CCCCNC(=O)c1onc(CSc2ccc(Cl)cc2)c1C(=O)O	CYP2C9 inhib 86 (no result: tolC growth inh)
Cc1ccc(NC(=O)N2CCN(Cc3ccc4c(c3)OCO4)CC2)cc1	CYP2C9 inhib 81 (no result: tolC growth inh)
Cc1ccnc(N2CCN(c3c4c(c(C#N)c5nc6ccccc6n35)CCC4)CC2)c1	none (no result: CYP2C9 inhib, Ecoli WT expand, CYP2C9 activ, CYP2C19 act, CYP2C19 inh)
CC(C)C(c1nnnn1C(C)(C)C)N1CCN(c2cccc(Cl)c2)CC1 (stereo not given)	CYP2C9 inhib 98, CYP2C19 inh 70
O=C(c1ccc(Cl)cc1)N1CCN(C(=O)c2ccco2)CC1	none
Cn1c(Cn2c(C(F)(F)F)nc3ccccc32)nc2ccccc21	none (no result: tolC growth inh)
COC(=O)c1ccccc1NC(=O)CSc1n[nH]c(CC(C)C)n1	CYP2C19 inh 86
CCC(C)NC(=O)c1ccccc1NC(=O)Nc1ccccc1 (stereo not given)	none (no result: tolC growth inh)
COc1cnc(SCC(=O)O)[nH]c1=O	none (no result: tolC growth inh)
CC(=O)Nc1ccc(C(=O)NC(CC(=O)O)c2ccc(Cl)cc2)cc1 (stereo not given)	none (no result: tolC growth inh)
COc1ccc(CCNc2nc(-c3sc(C)nc3C)cs2)cc1OC	none (no result: tolC growth inh)
Cc1coc2cc3oc(=O)c4c(c3cc12)CCC4	none
Cc1ccc(NC(=O)c2ccc(-c3nn(C)c(=O)c4ccccc34)cc2)c(C)c1	none (no result: tolC growth inh)
CCS(=O)(=O)c1ccc2c(c1)N(S(C)(=O)=O)CC(C(=O)NC1CC1)O2 (stereo not given)	none (no result: tolC growth inh)
CCN1CCN(CCNC(=O)C2CCCN(Cc3nc(-c4cccc(Cl)c4)oc3C)C2)CC1 (stereo not given)	none
CCOC(=O)N1CCC(NC(=O)C2CCN(S(=O)(=O)c3cnc[nH]3)CC2)CC1	none
Cc1cnc(N)c2c(=O)oc3ccccc3c12	CYP2C9 activ 2
Cc1cccc(OCC(=O)OCC(=O)c2c(N)n(C)c(=O)n(C)c2=O)c1C	none (no result: tolC growth inh)
CCCC1(c2ccccc2)NC(=O)N(CCN2C(=O)c3ccccc3C2=O)C1=O (stereo not given)	CYP2C19 inh 89 (no result: tolC growth inh)
Cc1ccsc1/C=C/c1ccc2ccccc2n1	none (no result: tolC growth inh)
COC(=O)c1cc(OC)c(OC)c(OC)c1N	CYP2C19 inh 64
Cc1cccc(NC(=O)Cn2cnc3sc(C)c(S(=O)(=O)N4CCC(C)CC4)c3c2=O)n1	none (no result: CYP2C9 inhib, CYP2C9 activ, CYP2C19 act, CYP2C19 inh)
CC(C)(C)c1ccc(-c2nnc(SCCC#N)n2C2CCCC2)cc1	tolC growth inh 61
O=C(CCn1[nH]c(=O)c2ccccc2c1=O)NCCO	none
Cc1cc(N2CCN(C(=O)c3ccco3)CC2)nc(-c2ccccc2)n1	CYP2C9 inhib 55.2, CYP2C19 inh 73.6 (no result: Ecoli WT expand)
COc1cc(NS(=O)(=O)c2ccc(Br)s2)cc(OC)c1	CYP2C9 inhib 96, CYP2C19 inh 100
CCOc1cc(S(=O)(=O)NC2CCCCC2)ccc1F	CYP2C9 inhib 59.5, CYP2C19 inh 79.5 (no result: tolC growth inh)
CCN1C(=O)C2(/C(=C(\O)c3ccc4c(c3)OCCO4)C(=O)C(=O)N2CCCOC)c2ccccc21 (stereo not given)	none
O=C(Nc1nc2ccc(F)cc2s1)C1CCCO1 (stereo not given)	none (no result: tolC growth inh)
CCOC(=O)c1ccc(S(=O)(=O)NC2CCCCCCC2)n1C	CYP2C9 inhib 85.3, CYP2C19 inh 53.2
O=C(COC(=O)c1cccc(NC(=O)c2ccco2)c1)c1ccc(Br)cc1	CYP2C9 activ 2.3
CCOC(=O)c1sc(NC(=O)CSc2nnnn2-c2ccc(C)cc2C)nc1C	none
O=C(c1cn(-c2ccccc2)nc1-c1cccs1)N1CCN(c2ccccc2)CC1	CYP2C9 inhib 98, CYP2C19 inh 96 (no result: tolC growth inh)
Cc1cc(C)cc(NC(=O)c2cc(S(=O)(=O)NCc3ccco3)ccc2F)c1	none
c1nc(N2CCNCC2)c2sc3nc(N4CCOCC4)c4c(c3c2n1)CCC4	none (no result: Ecoli WT expand)
O=C(Nc1ccc(OC(F)F)cc1)Nc1cccc(C(F)(F)F)c1	none (no result: tolC growth inh)
C=CCn1c(C)nc2c(c1=O)c1nc3ccccc3nc1n2-c1ccc(C)cc1	none (no result: CYP2C9 inhib, Ecoli WT expand, CYP2C9 activ, CYP2C19 act, CYP2C19 inh)
Cc1cccc(-n2nc3c(c2NC(=O)c2ccc(Br)o2)CSC3)c1	CYP2C9 inhib 84
CC(=O)n1c2ccccc2c2ccccc21	CYP2C9 inhib 68 (no result: tolC growth inh)
CCc1nnc(NC(=O)C2CCCN2C(=O)NC2CCCCC2)s1 (stereo not given)	none
Cc1ccc(-c2nnc(CSc3nc4cc5c(cc4cc3C)OCO5)o2)cc1	CYP2C9 inhib 65

From PubChem BioAssay
